Measurements as given in ChEMBL document CHEMBL3992526, “Antagonizing NOD2 Signaling with Conjugates of Paclitaxel and Muramyl Dipeptide Derivatives Sensitizes Paclitaxel Therapy and Significantly Prevents Tumor Metastasis” (J Med Chem, 2017).
Each block holds one compound with its values, some of them ahead of it. Calls of active or inactive are those of the source. The rule behind the calls is not given here.

Experiments:
[1] = tested on: Lewis lung carcinoma cell line; assay: Antitumor activity against mouse LLC cells implanted in iv dosed C57BL/6N mouse assessed as tumor growth inhibition; format: functional, organism-based
[2] = Cytotoxicity against HEK-Blue cells expressing human NOD2 assessed as reduction in cell growth at 1.5625 to 50000 nM preincubated for 3 hrs followed by MDP-stimulation for 20 hrs by SRB assay; format: cell-based; conditions: 50 µM
[3] = biological target: T1, Nucleotide-binding oligomerization domain-containing protein 2 (Homo sapiens, UniProt Q9HC29); assay: Inhibition of MDP-induced human NOD2 signaling expressed in HEK-Blue cells preincubated for 3 hrs followed by MDP-stimulation for 20 hrs by spectrophotometry based SEAP reporter gene assay; format: cell-based
T1 sequence (Q9HC29 whole entry, the tested form may be a part): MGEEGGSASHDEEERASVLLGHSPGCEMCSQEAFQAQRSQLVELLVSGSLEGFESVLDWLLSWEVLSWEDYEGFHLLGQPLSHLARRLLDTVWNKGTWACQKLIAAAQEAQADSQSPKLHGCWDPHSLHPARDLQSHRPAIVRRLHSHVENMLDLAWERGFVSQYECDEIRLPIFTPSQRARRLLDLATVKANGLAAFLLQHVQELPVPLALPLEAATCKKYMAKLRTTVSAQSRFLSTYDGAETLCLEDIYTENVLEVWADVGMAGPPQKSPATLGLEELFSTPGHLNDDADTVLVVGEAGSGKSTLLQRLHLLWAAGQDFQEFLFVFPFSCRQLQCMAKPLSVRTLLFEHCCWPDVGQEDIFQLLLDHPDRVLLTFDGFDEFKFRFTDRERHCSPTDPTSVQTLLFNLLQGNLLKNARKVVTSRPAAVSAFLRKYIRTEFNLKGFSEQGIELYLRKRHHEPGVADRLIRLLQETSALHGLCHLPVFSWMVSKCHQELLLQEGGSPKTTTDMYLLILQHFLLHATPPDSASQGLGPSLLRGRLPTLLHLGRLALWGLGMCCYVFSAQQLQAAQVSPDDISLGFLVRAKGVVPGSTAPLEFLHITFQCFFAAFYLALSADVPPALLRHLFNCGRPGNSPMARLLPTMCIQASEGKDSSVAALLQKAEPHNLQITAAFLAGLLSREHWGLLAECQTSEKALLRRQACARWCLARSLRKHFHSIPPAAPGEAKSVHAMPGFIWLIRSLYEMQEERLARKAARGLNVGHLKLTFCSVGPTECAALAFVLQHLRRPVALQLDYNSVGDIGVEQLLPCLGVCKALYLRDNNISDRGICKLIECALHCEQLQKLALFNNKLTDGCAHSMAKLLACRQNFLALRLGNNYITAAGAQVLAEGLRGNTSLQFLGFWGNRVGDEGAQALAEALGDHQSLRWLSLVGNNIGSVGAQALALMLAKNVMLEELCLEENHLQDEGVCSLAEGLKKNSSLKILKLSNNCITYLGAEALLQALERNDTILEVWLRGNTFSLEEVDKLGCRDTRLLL

[4] = biological target: T1, Nucleotide-binding oligomerization domain-containing protein 2; assay: Activation of human NOD2 signaling expressed in HEK-Blue cells incubated for 3 hrs by spectrophotometry based SEAP reporter gene assay; format: cell-based
[5] = Cytotoxicity against HEK-Blue cells expressing human NOD2 assessed as reduction in cell growth at 1.5625 to 50000 nM incubated for 3 hrs by SRB assay; format: cell-based; conditions: 50 µM
[6] = Drug level in tumor of LLC tumor bearing C57BL/6N mouse treated with MTC-220 at 30 mg/kg, iv up to 24 hrs by LC-MS/MS analysis relative to paclitaxel alone; format: ADME, organism-based, Neoplasm; conditions: in vivo
In short: (§1)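 Mice bearing LLC tumors were given a single iv injection at equimolar doses: the conjugate at 30 mg/kg or paclitaxel at 18 mg/kg. Tumor tissue was sampled over time. Intact conjugate, released paclitaxel and MDA-linker were quantified in tumor tissue (nmol/g). Tmax and Cmax were taken from tumor concentration profiles, n=5 per group.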

[7] = Cmax in tumor of LLC tumor bearing C57BL/6N mouse at 18 mg/kg, iv by LC-MS/MS analysis; format: ADME, organism-based, Neoplasm; parameters: dose 18 mg/kg, route intravenous; conditions: in vivo
In short: (§2)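 Tumour-tissue pharmacokinetics in LLC tumour-bearing mice after a single iv injection of PTX at 18 mg/kg, equimolar to the conjugate at 30 mg/kg. Analyte concentrations were measured in tumour tissue over time (n=5 mice). Tmax is given in h and Cmax in nmol/g.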

[8] = AUC (0 to t) in tumor of LLC tumor bearing C57BL/6N mouse at 18 mg/kg, iv up to 24 hrs by LC-MS/MS analysis; format: ADME, organism-based, Neoplasm; conditions: in vivo; in short: as §2
[9] = Tmax in tumor of LLC tumor bearing C57BL/6N mouse at 18 mg/kg, iv by LC-MS/MS analysis; format: ADME, organism-based, Neoplasm; in short: as §1
[10] = Tmax in tumor of LLC tumor bearing C57BL/6N mouse assessed as paclitaxel level at 30 mg/kg, iv by LC-MS/MS analysis; format: ADME, organism-based, Neoplasm; conditions: in vivo
In short: (§3)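 LLC tumor-bearing mice received a single iv injection at 30 mg/kg; tumor tissue was sampled over time and assayed for intact conjugate and its metabolites PTX and MDA-linker. Tmax in h and Cmax in nmol/g tumor were reported, n=5 mice.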

[11] = AUC (0 to t) in tumor of LLC tumor bearing C57BL/6N mouse at 30 mg/kg, iv up to 24 hrs by LC-MS/MS analysis; format: ADME, organism-based, Neoplasm; conditions: in vivo; in short: as §3
[12] = Cmax in tumor of LLC tumor bearing C57BL/6N mouse assessed as paclitaxel level at 30 mg/kg, iv by LC-MS/MS analysis; format: ADME, organism-based, Neoplasm; parameters: dose 30 mg/kg, route intravenous; conditions: in vivo; in short: as §3
[13] = Tmax in tumor of LLC tumor bearing C57BL/6N mouse assessed as MDA-linker level at 30 mg/kg, iv by LC-MS/MS analysis; format: ADME, organism-based, Neoplasm; conditions: in vivo; in short: as §3
[14] = Cmax in tumor of LLC tumor bearing C57BL/6N mouse assessed as MDA-linker level at 30 mg/kg, iv by LC-MS/MS analysis; format: ADME, organism-based, Neoplasm; parameters: dose 30 mg/kg, route intravenous; conditions: in vivo; in short: as §3
[15] = Cmax in tumor of LLC tumor bearing C57BL/6N mouse at 30 mg/kg, iv by LC-MS/MS analysis; format: ADME, organism-based, Neoplasm; parameters: dose 30 mg/kg, route intravenous; conditions: in vivo; in short: as §3
[16] = AUC (0 to t) in tumor of LLC tumor bearing C57BL/6N mouse assessed as MDA-linker level at 30 mg/kg, iv up to 24 hrs by LC-MS/MS analysis; format: ADME, organism-based, Neoplasm; conditions: in vivo; in short: as §3
[17] = AUC (0 to t) in tumor of LLC tumor bearing C57BL/6N mouse assessed as paclitaxel level at 30 mg/kg, iv up to 24 hrs by LC-MS/MS analysis; format: ADME, organism-based, Neoplasm; conditions: in vivo; in short: as §3
[18] = biological target: T1, Nucleotide-binding oligomerization domain-containing protein 2; assay: Inhibition of MDP-stimulated NOD2 activation in human PBMC derived macrophages assessed as reduction in NOD2-mediated NF-kB signaling by measuring decrease in IkBalpha level preincubated for 1 hr followed by MDP-stimulation for 1 hr by Western blot method
[19] = tested on: Lewis lung carcinoma cell line; assay: Antitumor activity against mouse LLC cells implanted in C57BL/6N mouse assessed as inhibition of lung tumor metastasis at 30 mg/kg, iv administered once in every two days measured 4 weeks after implantation; format: functional, organism-based
[20] = biological target: T1, Nucleotide-binding oligomerization domain-containing protein 2; assay: Inhibition of MDP-stimulated human NOD2 activation expressed in HEK-Blue cells assessed as reduction in NOD2-mediated NF-kB signaling by measuring decrease in phosphorylated RIP2 level preincubated for 1 hr followed by MDP-stimulation for 1 hr by Western blot method; format: cell-based
[21] = tested on: Lewis lung carcinoma cell line; assay: Potentiation of paclitaxel-induced antitumor activity against mouse LLC cells implanted in C57BL/6N mouse assessed as inhibition of lung tumor metastasis at 30 mg/kg, iv administered once in every two days and paclitaxel treatment once in every four days measured 4 weeks after implantation relative to control; format: functional
[22] = tested on: Lewis lung carcinoma cell line; assay: Potentiation of paclitaxel-induced antitumor activity against mouse LLC cells implanted in C57BL/6N mouse assessed as reduction in tumor weight at 30 mg/kg, iv administered once in every two days and paclitaxel treatment once in every four days measured 4 weeks after implantation; format: functional, organism-based
[23] = biological target: T1, Nucleotide-binding oligomerization domain-containing protein 2; assay: Inhibition of MDP-stimulated NOD2 activation in human PBMC derived macrophages assessed as reduction in NOD2-mediated MAPK signaling by measuring decrease in phosphorylated JNK level preincubated for 1 hr followed by MDP-stimulation for 1 hr by Western blot method
[24] = biological target: Receptor-interacting serine/threonine-protein kinase 2 (Homo sapiens) (UniProt O43353); assay: Inhibition of recombinant human N-terminal GST-tagged RIP2 (1 to 299 residues) expressed in baculovirus infected Sf9 cells at 10 uM using MBP as substrate incubated for 60 mins in presence of ATP by ADP-Glo assay
Receptor-interacting serine/threonine-protein kinase 2 (Homo sapiens), sequence (O43353 whole entry, the tested form may be a part): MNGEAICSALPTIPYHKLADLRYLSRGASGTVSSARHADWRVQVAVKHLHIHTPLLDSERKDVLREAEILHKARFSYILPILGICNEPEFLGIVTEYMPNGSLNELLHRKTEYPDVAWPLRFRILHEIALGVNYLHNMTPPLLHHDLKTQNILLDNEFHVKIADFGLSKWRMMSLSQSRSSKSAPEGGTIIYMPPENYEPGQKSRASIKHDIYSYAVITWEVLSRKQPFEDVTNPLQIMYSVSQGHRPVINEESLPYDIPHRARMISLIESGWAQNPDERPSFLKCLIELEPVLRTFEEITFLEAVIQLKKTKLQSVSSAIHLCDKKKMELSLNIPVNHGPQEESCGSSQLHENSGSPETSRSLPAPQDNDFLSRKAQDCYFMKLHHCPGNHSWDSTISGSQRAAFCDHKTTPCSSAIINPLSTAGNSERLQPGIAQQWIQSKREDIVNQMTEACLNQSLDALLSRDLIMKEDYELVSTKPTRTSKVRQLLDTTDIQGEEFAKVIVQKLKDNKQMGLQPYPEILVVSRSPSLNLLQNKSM

[25] = biological target: T1, Nucleotide-binding oligomerization domain-containing protein 2; assay: Inhibition of MDP-stimulated human NOD2 activation expressed in HEK-Blue cells assessed as reduction in NOD2-mediated NF-kB signaling by measuring decrease in IkBalpha level preincubated for 1 hr followed by MDP-stimulation for 1 hr by Western blot method; format: cell-based
[26] = biological target: T1, Nucleotide-binding oligomerization domain-containing protein 2; assay: Inhibition of MDP-stimulated NOD2 activation in human PBMC derived macrophages assessed as reduction in NOD2-mediated MAPK signaling by measuring decrease in phosphorylated p38 level preincubated for 1 hr followed by MDP-stimulation for 1 hr by Western blot method
[27] = biological target: T1, Nucleotide-binding oligomerization domain-containing protein 2; assay: Inhibition of MDP-induced human NOD2 signaling expressed in HEK-Blue cells at 10 uM preincubated for 3 hrs followed by MDP-stimulation for 20 hrs by spectrophotometry based SEAP reporter gene assay relative to control; format: cell-based
[28] = biological target: T1, Nucleotide-binding oligomerization domain-containing protein 2; assay: Inhibition of MDP-stimulated human NOD2 activation expressed in HEK-Blue cells assessed as reduction in NOD2-mediated MAPK signaling by measuring decrease in phosphorylated JNK level preincubated for 1 hr followed by MDP-stimulation for 1 hr by Western blot method; format: cell-based
[29] = biological target: T1, Nucleotide-binding oligomerization domain-containing protein 2; assay: Inhibition of MDP-stimulated human NOD2 activation expressed in HEK-Blue cells assessed as reduction in NOD2-mediated MAPK signaling by measuring decrease in phosphorylated p38 level preincubated for 1 hr followed by MDP-stimulation for 1 hr by Western blot method; format: cell-based
[30] = biological target: T1, Nucleotide-binding oligomerization domain-containing protein 2; assay: Inhibition of MDP-stimulated NOD2 activation in human PBMC derived macrophages assessed as reduction in NOD2-mediated MAPK signaling by measuring decrease in phosphorylated ERK1/2 level preincubated for 1 hr followed by MDP-stimulation for 1 hr by Western blot method
[31] = tested on: Lewis lung carcinoma cell line; assay: Antitumor activity against mouse LLC cells implanted in C57BL/6N mouse assessed as reduction in tumor weight at 30 mg/kg, iv administered once in every two days measured 4 weeks after implantation; format: functional, organism-based
[32] = biological target: T1, Nucleotide-binding oligomerization domain-containing protein 2; assay: Inhibition of MDP-stimulated human NOD2 activation expressed in HEK-Blue cells assessed as reduction in NOD2-mediated MAPK signaling by measuring decrease in phosphorylated ERK1/2 level preincubated for 1 hr followed by MDP-stimulation for 1 hr by Western blot method; format: cell-based
[33] = biological target: T1, Nucleotide-binding oligomerization domain-containing protein 2; assay: Inhibition of NOD2 signaling in human PBMC derived macrophages assessed as inhibition of MDP-induced IL-6 mRNA expression at 1 to 10 uM preincubated for 1 hr followed by MDP-stimulation for 90 mins by RT-PCR method
[34] = biological target: T1, Nucleotide-binding oligomerization domain-containing protein 2; assay: Inhibition of MDP-stimulated NOD2 activation in human PBMC derived macrophages assessed as reduction in NOD2-mediated NF-kB signaling by measuring decrease in phosphorylated RIP2 level preincubated for 1 hr followed by MDP-stimulation for 1 hr by Western blot method
[35] = biological target: T1, Nucleotide-binding oligomerization domain-containing protein 2; assay: Inhibition of His-tagged and FLAG-tagged NOD2 (unknown origin) self-oligomerization expressed in HEK293T cells at 10 uM preincubated for 1 hr followed by MDP stimulation for 15 mins by co-immunoprecipitation assay; format: cell-based
[36] = Cytotoxicity against HEK-Blue cells expressing human NOD2 assessed as reduction in cell growth at 0.3125 to 10000 nM preincubated for 3 hrs followed by MDP-stimulation for 20 hrs by SRB assay; format: cell-based; conditions: 10 µM
[37] = Cytotoxicity against HEK-Blue cells expressing human NOD2 assessed as reduction in cell growth at 0.3125 to 10000 nM incubated for 3 hrs by SRB assay; format: cell-based; conditions: 10 µM

inhibition activity call (active/not active) [3]: inactive | Activity [4]: inactive
Compound: C[C@H](NC(=O)/C=C/c1ccc(Cl)cc1)C(=O)N[C@H](CCC(=O)N[C@@H](CCCCNC(=O)CCC(=O)O)C(N)=O)C(N)=O
TGI [1]: inactive | Activity [2]: Non-Toxic | Activity [5]: Non-Toxic

fold change (FC) [6]: 2 | Cmax [7]: 4.85 nmol/g | AUCt [8]: 46.62 nmol·h/g | IC50 [3]: 7.94 µM | Tmax [9]: 1.05 h
Compound: CC(=O)O[C@H]1C(=O)[C@@]2(C)[C@H]([C@H](OC(=O)c3ccccc3)[C@]3(O)C[C@H](OC(=O)[C@H](O)[C@@H](NC(=O)c4ccccc4)c4ccccc4)C(C)=C1C3(C)C)[C@]1(OC(C)=O)CO[C@@H]1C[C@@H]2O [PACLITAXEL]

Compound: CC(=O)O[C@H]1C(=O)[C@@]2(C)[C@H]([C@H](OC(=O)c3ccccc3)[C@]3(O)C[C@H](OC(=O)[C@H](OC(=O)CCC(=O)NCCCC[C@H](NC(=O)CC[C@@H](NC(=O)[C@H](C)NC(=O)/C=C/c4ccc(Cl)cc4)C(N)=O)C(N)=O)[C@@H](NC(=O)c4ccccc4)c4ccccc4)C(C)=C1C3(C)C)[C@]1(OC(C)=O)CO[C@@H]1C[C@@H]2O
Tmax [10]: 12 h | AUCt [11]: 211.02 nmol·h/g | Cmax [12]: 5.83 nmol/g | Tmax [13]: 10.4 h | Cmax [14]: 1.01 nmol/g | Cmax [15]: 15.39 nmol/g | AUCt [16]: 16.27 nmol·h/g | AUCt [17]: 89.63 nmol·h/g

inhibition [18]: Dose-dependent effect | inhibition [20]: Dose-dependent effect | inhibition [23]: Dose-dependent effect | inhibition [24]: inactive | inhibition [25]: Dose-dependent effect | inhibition [26]: Dose-dependent effect | inhibition [27]: 50% | inhibition [28]: Dose-dependent effect | inhibition [29]: Dose-dependent effect | inhibition [30]: Dose-dependent effect | inhibition [32]: Dose-dependent effect | inhibition activity call (active/not active) [3]: Active | inhibition [33]: Active | inhibition [34]: Dose-dependent effect | inhibition [35]: Active
Compound: CC(=O)O[C@H]1C(=O)[C@@]2(C)[C@H]([C@H](OC(=O)c3ccccc3)[C@]3(O)C[C@H](OC(=O)[C@H](OCCC(=O)NCCCC[C@H](NC(=O)CC[C@@H](NC(=O)[C@H](C)NC(=O)/C=C/c4ccc(Cl)cc4)C(N)=O)C(N)=O)[C@@H](NC(=O)c4ccccc4)c4ccccc4)C(C)=C1C3(C)C)[C@]1(OC(C)=O)CO[C@@H]1C[C@@H]2O
inhibition [19]: inactive | fold change (FC) [21]: 2 | TGI [22]: Active | TGI [31]: inactive | Activity [36]: Non-Toxic | Activity [37]: Non-Toxic
